Measured values taken from ChEMBL document CHEMBL1147759, “Substituted indanylacetic acids as PPAR-alpha-gamma activators” (Bioorg Med Chem Lett, 2006).

Key:
[1] = target: T1, Peroxisome proliferator-activated receptor gamma (Homo sapiens, UniProt P37231); experiment: Activity against PPAR gamma in human by FRET assay
T1 sequence (P37231 whole entry): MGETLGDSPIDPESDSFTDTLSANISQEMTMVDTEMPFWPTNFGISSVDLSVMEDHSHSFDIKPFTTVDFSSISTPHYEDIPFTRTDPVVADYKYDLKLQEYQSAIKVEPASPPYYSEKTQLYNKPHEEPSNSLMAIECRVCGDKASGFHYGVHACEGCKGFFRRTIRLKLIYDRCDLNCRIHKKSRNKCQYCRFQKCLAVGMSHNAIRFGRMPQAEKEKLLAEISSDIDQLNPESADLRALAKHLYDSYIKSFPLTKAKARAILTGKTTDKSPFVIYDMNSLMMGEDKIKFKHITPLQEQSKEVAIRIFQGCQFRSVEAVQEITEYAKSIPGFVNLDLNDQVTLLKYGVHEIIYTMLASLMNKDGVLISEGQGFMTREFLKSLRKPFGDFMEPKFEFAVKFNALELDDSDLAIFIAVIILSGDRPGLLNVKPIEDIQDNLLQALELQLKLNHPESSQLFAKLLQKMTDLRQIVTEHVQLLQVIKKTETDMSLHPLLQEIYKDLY

[2] = target: T2, Peroxisome proliferator-activated receptor alpha (Homo sapiens, UniProt Q07869); experiment: Activity against PPAR alpha in human by FRET assay
T2 sequence (Q07869 whole entry): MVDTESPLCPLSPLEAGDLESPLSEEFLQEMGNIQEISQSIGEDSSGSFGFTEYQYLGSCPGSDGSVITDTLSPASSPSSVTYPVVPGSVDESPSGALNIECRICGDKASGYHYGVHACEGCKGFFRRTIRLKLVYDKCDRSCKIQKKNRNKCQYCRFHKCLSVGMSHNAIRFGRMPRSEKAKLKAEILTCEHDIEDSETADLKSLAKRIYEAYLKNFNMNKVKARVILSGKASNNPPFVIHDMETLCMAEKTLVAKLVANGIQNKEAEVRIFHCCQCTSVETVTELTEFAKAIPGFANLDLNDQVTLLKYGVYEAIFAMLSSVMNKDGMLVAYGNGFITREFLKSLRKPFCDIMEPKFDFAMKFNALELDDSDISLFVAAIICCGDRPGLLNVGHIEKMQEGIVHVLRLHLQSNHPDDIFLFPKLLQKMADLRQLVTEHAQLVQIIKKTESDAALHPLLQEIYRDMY
Procedure, shortened: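 Human PPAR-α ligand-binding domain (GST-tagged), incubated with compound, europium-labelled anti-GST antibody, biotinylated CREB-binding protein co-activator and streptavidin-APC. Time-resolved FRET read with excitation at 340 nm and emission at 615 and 640 nm. EC50 taken as the mean of at least three experiments.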

Structure (SMILES)	EC50 [1]	EC50 [2]
CCC(C(=O)O)C1CCc2cc(OCCc3nc(-c4ccc5c(c4)OCO5)oc3C)ccc21 (stereo unspecified)	14 nM	354 nM
CCC(C(=O)O)C1CCc2cc(OCCc3nc(-c4ccc(OC)c(OC)c4)oc3C)ccc21 (stereo unspecified)	84 nM	1130 nM
CCC(C(=O)O)C1CCc2cc(OCCc3nc(-c4ccc(C)c(F)c4)oc3C)ccc21 (stereo unspecified)	43 nM	46 nM
CCC(C(=O)O)C1CCc2cc(OCCc3nc(Cc4ccc(F)cc4)oc3C)ccc21 (stereo unspecified)	523 nM	204 nM
CCC(C(=O)O)C1CCc2cc(OCCc3nc(-c4ccccc4)oc3C)c(C(C)=O)cc21 (stereo unspecified)	> 10000 nM	327 nM
CCC(C(=O)O)C1CCc2cc(OCCc3nc(-c4ccc(Cl)cc4Cl)oc3C)ccc21 (stereo unspecified)	738 nM	5480 nM
CCC(C(=O)O)C1CCc2cc(OCCc3nc(-c4ccc(C)cc4)oc3C)ccc21 (stereo unspecified)	45 nM	65 nM
CCC(C(=O)O)C1CCc2cc(OCCc3nc(-c4ccccc4F)oc3C)ccc21 (stereo unspecified)	49 nM	559 nM
CCC(C(=O)O)C1CCc2cc(OCCc3nc(COc4ccccc4)oc3C)ccc21 (stereo unspecified)	45 nM	61 nM
CCC(C(=O)O)C1CCc2cc(OCCc3nc(-c4ccccc4)oc3C)c(-c3ccc(OC)cc3)cc21 (stereo unspecified)	124 nM	23 nM
CCC(C(=O)O)C1CCc2cc(OCCc3nc(-c4ccccc4)oc3C)c(Br)cc21 (stereo unspecified)	> 10000 nM	181 nM
CCC(C(=O)O)C1CCc2cc(OCCc3nc(-c4cccc(C(F)(F)F)c4)oc3C)ccc21 (stereo unspecified)	21 nM	171 nM
CCC(C(=O)O)C1CCc2cc(OCCc3nc(-c4ccc(C(C)(C)C)cc4)oc3C)ccc21 (stereo unspecified)	19 nM	240 nM
CCC(C(=O)O)C1CCc2cc(OCCc3nc(-c4ccc(F)c(C)c4)oc3C)ccc21 (stereo unspecified)	77 nM	75 nM
CC[C@@H](C(=O)O)[C@H]1CCc2cc(OCCc3nc(-c4ccc(C)cc4)oc3C)ccc21	> 10000 nM	> 10000 nM
CCc1ccc(-c2nc(CCOc3ccc4c(c3)CCC4C(CC)C(=O)O)c(C)o2)cc1 (stereo unspecified)	40 nM	109 nM
CCC(C(=O)O)C1CCc2cc(OCCc3nc(-c4cccc(OC)c4)oc3C)ccc21 (stereo unspecified)	1 nM	254 nM
CCC(C(=O)O)C1CCc2cc(OCCc3nc(-c4ccco4)oc3C)ccc21 (stereo unspecified)	396 nM	745 nM
CCC(C(=O)O)C1CCc2cc(OCCc3nc(-c4cccc(C)c4)oc3C)ccc21 (stereo unspecified)	34 nM	271 nM
CCC(C(=O)O)C1CCc2cc(OCCc3nc(C4CCCCC4)oc3C)ccc21 (stereo unspecified)	136 nM	111 nM
CCC(C(=O)O)C1CCc2cc(OCCc3nc(-c4ccccc4)oc3C)c(-c3ccc(Cl)cc3)cc21 (stereo unspecified)	168 nM	45 nM
CCC(C(=O)O)C1CCc2cc(OCCc3nc(C4CCCC4)oc3C)ccc21 (stereo unspecified)	212 nM	202 nM
CCC(C(=O)O)C1CCc2cc(OCCc3nc(-c4ccc(OC)cc4)oc3C)ccc21 (stereo unspecified)	42 nM	199 nM
CCC(C(=O)O)C1CCc2cc(OCCc3nc(-c4ccc5c(c4)OCC5)oc3C)ccc21 (stereo unspecified)	6 nM	65 nM
CC[C@H](C(=O)O)[C@@H]1CCc2cc(OCCc3nc(-c4ccccc4)oc3C)ccc21	6 nM	62 nM
CCC(C(=O)O)C1CCc2cc(OCCc3nc(-c4cc(C)on4)oc3C)ccc21 (stereo unspecified)	762 nM	827 nM
CC[C@@H](C(=O)O)[C@@H]1CCc2cc(OCCc3nc(-c4ccc(C)cc4)oc3C)ccc21	> 10000 nM	1520 nM

Structure (SMILES)	EC50 [1]	EC50 [2]
CC[C@H](C(=O)O)[C@H]1CCc2cc(OCCc3nc(-c4ccccc4)oc3C)ccc21	19 nM	26 nM
CC[C@H](C(=O)O)[C@@H]1CCc2cc(OCCc3nc(-c4ccc(F)cc4)oc3C)ccc21	46 nM	94 nM
CC[C@H](C(=O)O)[C@H]1CCc2cc(OCCc3nc(-c4ccc(C)cc4)oc3C)ccc21	83 nM	48 nM
CCC(C(=O)O)C1CCc2cc(OCCc3nc(-c4cc5ccccc5s4)oc3C)ccc21 (stereo unspecified)	37 nM	287 nM
CCC(C(=O)O)C1CCc2cc(OCCc3nc(-c4ccccc4)oc3C)c(Cl)cc21 (stereo unspecified)	294 nM	127 nM
CCC(C(=O)O)C1CCc2cc(OCCc3nc(-c4ccccc4)oc3C)c(-c3ccccc3)cc21 (stereo unspecified)	290 nM	58 nM
CC[C@@H](C(=O)O)[C@H]1CCc2cc(OCCc3nc(-c4ccc(Cl)c(Cl)c4)oc3C)ccc21	225 nM	63 nM
CCCCc1ccc(-c2nc(CCOc3ccc4c(c3)CCC4C(CC)C(=O)O)c(C)o2)cc1 (stereo unspecified)	16 nM	82 nM
CCC(C(=O)O)C1CCc2cc(OCCc3nc(-c4ccc(C)c(C)c4)oc3C)ccc21 (stereo unspecified)	32 nM	38 nM
CCC(C(=O)O)C1CCc2cc(OCCc3nc(-c4ccc5ccccc5c4)oc3C)ccc21 (stereo unspecified)	16 nM	104 nM
CCC(C(=O)O)C1CCc2cc(OCCc3nc(-c4c(F)cccc4F)oc3C)ccc21 (stereo unspecified)	368 nM	523 nM
CCC(C(=O)O)C1CCc2cc(OCCc3nc(COc4ccc(Cl)cc4)oc3C)ccc21 (stereo unspecified)	104 nM	53 nM
CC[C@@H](C(=O)O)[C@H]1CCc2cc(OCCc3nc(-c4ccc(F)cc4)oc3C)ccc21	> 10000 nM	868 nM
CC[C@H](C(=O)O)[C@@H]1CCc2cc(OCCc3nc(-c4ccc(Cl)c(Cl)c4)oc3C)ccc21	46 nM	57 nM
CC[C@@H](C(=O)O)[C@H]1CCc2cc(OCCc3nc(-c4ccccc4)oc3C)ccc21	605 nM	> 10000 nM
CCC(C(=O)O)C1CCc2cc(OCCc3nc(-c4cc(C(F)(F)F)cc(C(F)(F)F)c4)oc3C)ccc21 (stereo unspecified)	247 nM	1170 nM
CCC(C(=O)O)C1CCc2cc(OCCc3nc(Cc4ccccc4)oc3C)ccc21 (stereo unspecified)	330 nM	718 nM
CC[C@@H](C(=O)O)[C@@H]1CCc2cc(OCCc3nc(-c4ccccc4)oc3C)ccc21	95 nM	350 nM
CCC(C(=O)O)C1CCc2cc(OCCc3nc(-c4cccc5ccccc45)oc3C)ccc21 (stereo unspecified)	113 nM	451 nM
CCC(C(=O)O)C1CCc2cc(OCCc3nc(-c4ccc(C(C)C)cc4)oc3C)ccc21 (stereo unspecified)	22 nM	119 nM
CCC(C(=O)O)C1CCc2cc(OCCc3nc(-c4ccc(-c5ccccc5)cc4)oc3C)ccc21 (stereo unspecified)	43 nM	3280 nM
CCC(C(=O)O)C1CCc2cc(OCCc3nc(-c4ccc(Cl)cc4)oc3C)ccc21 (stereo unspecified)	206 nM	92 nM
CCC(C(=O)O)C1CCc2cc(OCCc3nc(-c4cccc(F)c4)oc3C)ccc21 (stereo unspecified)	61 nM	336 nM
Cc1oc(-c2ccccc2)nc1CCOc1ccc2c(c1)CCC2C(C)C(=O)O (stereo unspecified)	104 nM	1000 nM
CCC(C(=O)O)C1CCc2cc(OCCc3nc(-c4ccccc4C)oc3C)ccc21 (stereo unspecified)	153 nM	637 nM
CCC(C(=O)O)C1CCc2cc(OCCc3nc(-c4ccc(C(F)(F)F)cc4)oc3C)ccc21 (stereo unspecified)	205 nM	58 nM
